For one experiment, the system named is PC-3 cells. Nature of the experiment: IC50 determination, SRB cell density assay, PC-3. The experiment is classed as cell-based. The settings on record: Homo sapiens. The method in brief:
(§1)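 Cells were seeded in 96-well plates (PC-3 at 3 × 10³, T47D at 5 × 10³) and left overnight. They were exposed 72 h at 37 °C to increasing test compound concentrations with DMSO vehicle, washed, then regrown 48 h in fresh medium. Readout was by SRB: TCA fixation overnight, 0.5% SRB for 20 min, acetic acid washes, dye dissolved in 10 mM Tris, OD at 560 nm. Density was taken relative to untreated cells (100%). Runs were in triplicate, and IC50 came from a four-parameter nonlinear fit.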

Experiment [1] relates to GRPR mRNA in PC-3 xenografts. Nature of the experiment: Ex-vivo GRPR mRNA expression in PC-3 xenografts. Also on record: species or system NMRI-Foxn1 nu/nu mice. The settings on record: PC-3 xenografts after third cycle of DTX 5 mg/kg; RT-qPCR. The method in brief:
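PC-3 xenografts came from male nude mice given taxane 5 mg/kg or placebo (polysorbate-80 1:1 in 5% glucose) weekly for 3 weeks, N = 4. After the final SPECT/CT scan, each tumor was halved. One half was processed for GRPR mRNA by RT-qPCR and compared with placebo.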

The test system of experiment [2] is T47D cells. Nature of the experiment: IC50 determination, SRB cell density assay, T47D. Format: cell-based. The following applies: Homo sapiens. In a few lines:
as §1

The subject of experiment [3] is GRPR mRNA in T47D xenografts. The experiment can be described thus: Ex-vivo GRPR mRNA expression in T47D xenografts. Also on record: species or system NMRI-Foxn1 nu/nu mice. The settings on record: T47D tumors from DXR-treated animals (5 mg/kg, 2 cycles); RT-qPCR. In a few lines:
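T47D xenografts came from estradiol-supplemented female nude mice given anthracycline 5 mg/kg or placebo weekly for 2 weeks. After the last SPECT/CT scan, each tumor was halved. One half was used for GRPR mRNA by RT-qPCR against placebo.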

For experiment [4], the system named is T47D cells. The experiment can be described thus: Sensitivity to GRPR-mediated radionuclide therapy, T47D. Format: cell-based, human. The settings on record: 50 MBq, 1 h, SRB after 6 days. The method in brief: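 T47D cells were pretreated 72 h with anthracycline or vehicle (0.4% DMSO), then regrown 24 h. Next, 3 × 10⁶ cells were seeded in T25 flasks and the following day exposed 1 h at 37 °C to 50 MBq/ml ¹⁷⁷Lu-labelled GRPR tracer, [¹⁷⁷Lu]Lu-DTPA (specificity control) or medium. Cells were scraped and re-seeded at 4 × 10³ per well, grown 6 days, then read by SRB. Density was taken versus medium-treated cells within each pretreatment group, from three independent experiments in triplicate.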

Structures are written as SMILES. Structures can show the parent of a compound that is named as a salt.

As for `CC(=O)O[C@@]12CO[C@@H]1C[C@H](O)[C@@]1(C)C(=O)[C@H](O)C3=C(C)[C@@H](OC(=O)[C@H](O)[C@@H](NC(=O)OC(C)(C)C)c4ccccc4)C[C@@](O)([C@@H](OC(=O)c4ccccc4)[C@H]21)C3(C)C` [DTX, anhydrous docetaxel], the IC50 worked out at 14.1 ± 3.72 nM in the experiment with PC-3 cells and 0.94 ± 0.39 nM with T47D cells [2]. Besides, the “GRPR mRNA levels in xenografts versus placebo” value in experiment [1] was “similar”.

With `COc1cccc2c1C(=O)c1c(O)c3c(c(O)c1C2=O)C[C@@](O)(C(=O)CO)C[C@@H]3O[C@H]1C[C@H](N)[C@H](O)[C@H](C)O1` [DXR, doxorubicin hydrochloride], the “GRPR mRNA expression in xenografts versus placebo” value in experiment [3] is “increased GRPR mRNA expression”. Moreover, in the experiment on T47D cells [2], the half-inhibitory concentration (IC50) was found to be 22.3 ± 7.04 nM.

In the case of `O=C([O-])CN(CCN(CC(=O)[O-])CC(=O)[O-])CCN(CC(=O)[O-])CC(=O)[O-].[177Lu+3]` [[^177Lu]Lu-DTPA], the “Cell density relative to medium-treated cells” value in the experiment with T47D cells [4] (DXR-pretreated T47D cells) was “slightly higher compared to the other conditions”; with T47D cells [4] (vehicle and DXR pretreated T47D cells), “no effect was observed”.

(Values after article PMC12316622 (EJNMMI Research, 2025).)
